# Results from different studies.
# Each line is one published result; the experiments were not run side by side.
# Target: Aurora kinase C (AURKC, Homo sapiens, UniProt Q9UQB9)
# Sequence (Q9UQB9 1-309, as in one of the studies): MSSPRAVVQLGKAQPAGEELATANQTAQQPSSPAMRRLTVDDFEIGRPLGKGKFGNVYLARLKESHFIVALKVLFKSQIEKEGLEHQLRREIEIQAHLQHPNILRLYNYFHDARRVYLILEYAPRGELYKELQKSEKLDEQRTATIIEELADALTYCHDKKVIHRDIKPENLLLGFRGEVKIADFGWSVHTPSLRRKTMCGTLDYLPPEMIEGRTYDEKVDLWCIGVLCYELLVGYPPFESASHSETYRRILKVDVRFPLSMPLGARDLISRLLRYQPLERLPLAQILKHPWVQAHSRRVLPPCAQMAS
Structure (SMILES),assay,conditions,remaining binding [%]
COc1cnc(Nc2cccc(S(N)(=O)=O)c2)nc1N1CCN(c2ccccc2)C(=O)C1,"binding, competition with immobilised ligand",1 µM,97
N[C@@H]1CCN(c2nccc(-c3cnn4ncccc34)n2)C1,binding,1 µM,100
Cc1cnc(Nc2ccc(C(=O)N3CCC(N4CCCC4)CC3)cc2)nc1-c1cc2ccccc2s1,"binding, competition with immobilised ligand",1 µM,4.3
O=C(Nc1cccnn1)N1CCC(=Cc2cccc(Oc3ccc(C(F)(F)F)cn3)c2)CC1,"cell-free assay, competition with immobilised ligand",1 µM,100
O=C(Nc1c[nH]nc1C(=O)NC1CCNCC1)c1cc(F)cc(F)c1,"binding, competition with immobilised ligand",1 µM,84
c1cnn2ncc(-c3ccnc(N4CCC45COC5)n3)c2c1,binding,1 µM,96
COc1ccc2c(O[C@@H]3C[C@H]4C(=O)N[C@]5(C(=O)O)CC5/C=C\CCCCC[C@H](NC(=O)OC5CCCC5)C(=O)N4C3)cc(-c3csc(NC(=O)C(C)C)n3)nc2c1C (stereo partly shown),"cell-free assay, competition with immobilised ligand",1 µM,96
C=CC(=O)N1CCC(C(=O)NCC(=O)N2CCN(c3nc(-c4cnc(N)nc4C(F)F)nc(N4CCOCC4)n3)CC2)CC1,"binding, competition with immobilised ligand",1 µM,100
CNC(=O)Nc1ccc2c(c1)CC[C@@]21OC(=O)N(CC(=O)N(Cc2ccc(F)cc2)[C@@H](C)C(F)(F)F)C1=O,"cell-free assay, competition with immobilised ligand",1 µM,100
O=C(c1ccc(Nc2nccc(-c3cc4ccccc4s3)n2)cc1)N1CCC(N2CCCC2)CC1,"binding, competition with immobilised ligand",1 µM,30
c1cncc(-c2cccc(Nc3nccc(NC4CCCCC4)n3)c2)c1,"binding, competition with immobilised ligand",10 µM,5.5
CCN1CCN(Cc2ccc(C(=O)Nc3ccc(C)c(Oc4ccc5c(c4)CC(=O)N5)c3)cc2C(F)(F)F)CC1,"binding, competition with immobilised ligand",1 µM,91
FC(F)(F)Oc1cccc(-c2cnc3ccc(-c4ccncc4)nn23)c1,"cell-free assay, competition with immobilised ligand",5 µM,78
CN(C)c1nccc(-c2cnc3ncccn23)n1,binding,1 µM,100
Cn1nc(C(F)(F)F)cc1-c1cnc(N2CCc3cc(S(=O)(=O)Nc4c(F)cc(Cl)cc4F)cc(N4CCCC4=O)c32)nc1,"cell-free assay, competition with immobilised ligand",1 µM,100
O=C(NCCCN1CCOCC1)c1ccc(Nc2ncc(Cl)c(-c3ccc(Cl)s3)n2)cc1,"binding, competition with immobilised ligand",1 µM,5.5
COc1ccc2c(c1)O[C@H](c1ccc(OC)c(OC)c1)C[C@@H]2NC(=O)C1(c2ccc3c(c2)OC(F)(F)O3)CC1,"cell-free assay, competition with immobilised ligand",1 µM,100
CN(c1nccc(-c2cnn3ncccc23)n1)C1CC1,binding,1 µM,100
CC(=O)Nc1c(C(C)=O)c(=O)n(C)c2nc(-c3ccc(Cl)cc3Cl)c(-c3ccc(Cl)cc3)cc12,"cell-free assay, competition with immobilised ligand",1 µM,100
CC1CCCN1c1nccc(-c2cnn3ncccc23)n1 (stereo not shown),binding,1 µM,89
CS(=O)(=O)c1cc(C2(NC(=O)c3cncc4c3cnn4-c3ccc(F)cc3)CC2)ccn1,"cell-free assay, competition with immobilised ligand",1 µM,100
C[C@@H]1CCN(c2nccc(-c3cnn4ncccc34)n2)C1,binding,1 µM,98
